This note sets out measurements from ChEMBL document CHEMBL1138829, “Conformationally constrained analogues of diacylglycerol. 21. A solid-phase method of synthesis of diacylglycerol lactones as a prelude to a combinatorial approach for the synthesis of protein kinase C isozyme-specific ligands” (J Med Chem, 2004).

Series [1] in a line: Partition coefficient (logP). Format: physicochemical. The following applies: octanol/water.
For series [2], the target named is T1, Protein kinase C alpha type (Homo sapiens, UniProt P17252). Nature of the series: (§1) Displacement of [20-3H]phorbol-12,13-dibutyrate (PDBu) from a recombinant protein kinase C alpha with phosphatidylserine. Summed up: (§2)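 Competition binding against [20-3H]PDBu using intact recombinant single isozyme PKC-alpha in presence of phosphatidylserine; tested as crude resin-cleaved and purified samples. ID50 obtained by least-squares fit of theoretical sigmoidal competition curve; Ki calculated from ID50 via standard relationship.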

Series [3] has as its target T1, Protein kinase C alpha type. The series is described as §1. Summed up:
as §2
This is another data set of the same source.

Series [4] has the same target. The description is as §1. Summed up:
as §2
The source holds these as a separate data set.

In series [1], `CCCCCCCCC/C=C1/CC(CO)(COC(=O)c2ccc(-c3ccccc3)cc2)OC1=O` (configuration not stated) displayed a logP of 6.61. Moreover, the inhibition constant Ki in series [2] was determined as 0.0524 µM; in series [3], 0.0191 µM.

Turning to `CCCCCCCC/C=C1/CC(CO)(COC(=O)Cc2ccccc2)OC1=O` (configuration not stated), the lipophilicity (logP) in series [1] was 4.61. The Ki in series [4] turned out to be 0.145 µM; in series [3], 0.0433 µM.

Consider `CCCCCCCCC/C=C1/CC(CO)(COC(=O)c2ccccc2)OC1=O` (configuration not stated), for which, in series [1], the log partition coefficient (logP) was 4.85. Further, the Ki is 0.037 µM in series [2] and 0.0203 µM in series [3].

`CCCCCCCC/C=C1/CC(CO)(COC(=O)c2ccccc2)OC1=O` (configuration not stated) yielded a lipophilicity (logP) in series [1] of 4.36. Besides, the inhibition constant Ki in series [4] stood at 0.0456 µM; in series [3] it was 0.0257 µM.

In series [1], `CCCCCCCC/C=C1/CC(CO)(COC(=O)c2ccc(-c3ccccc3)cc2)OC1=O` (configuration not stated) showed a logP of 6.12. Also, the inhibition constant (Ki) in series [4] came out at 0.0418 µM; in series [3], 0.028 µM.

In the case of `O=C1OC(CO)(COC(=O)c2ccccc2)C/C1=C/c1ccc(-c2ccccc2)cc1` (configuration not stated), in series [1], the log partition coefficient (logP) was 3.9. Moreover, the inhibitory constant (Ki) in series [4] turned out to be 0.041 µM; in series [3] it was 0.0141 µM.

On to `O=C(Cc1ccccc1)OCC1(CO)C/C(=C/c2ccc(-c3ccccc3)cc2)C(=O)O1` (configuration not stated), for which the log partition coefficient (logP) in series [1] is 4.15. Moreover, the Ki in series [4] was determined as 0.152 µM; in series [3], 0.048 µM.

In the case of `CCCCCCCCC/C=C1/CC(CO)(COC(=O)Cc2ccccc2)OC1=O` (configuration not stated), in series [1], the logP came out at 5.1. For the same compound, the figures for the inhibition constant (Ki) in series [2] and in series [3] were 0.0925 µM and 0.0438 µM, respectively.

In series [1], `O=C1OC(CO)(COC(=O)c2ccc(-c3ccccc3)cc2)C/C1=C/c1ccc(-c2ccccc2)cc1` (configuration not stated) displayed a logP of 5.66. In addition, the Ki worked out at 0.0839 µM in series [4] and 0.0227 µM in series [3].
